The values that follow come from ChEMBL document CHEMBL3272180, “A conformational study of beta-phenethanolamine receptor sites. 8. Pharmacological study of 3-isopropylamino-2-phenyl-trans-2-decalols” (1976).

Active and inactive are the calls of the source. No cut-off for these calls is given here.

Assay [1] in a line: Potentiation of D(-)-norepinephrine-induced contraction in Sprague-Dawley rat vas deferens assessed as contraction level at 1 x 10^-4 M relative to norepinephrine. Format: functional. An outline of the steps:
(§1)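 Isolated vasa deferentia from male Sprague–Dawley rats (300–350 g) in a 10-ml bath of Tyrode's solution, 37°, gassed with 95% O2/5% CO2. Cumulative NE dose-response curves over 3×10^-7 to 3×10^-5 M, with test agent at 1×10^-4 or 1×10^-3 M. Isotonic contractions recorded kymographically, 5 min between contractions after washout. Response expressed as percent of NE cumulative maximum (=100%), calculated per preparation. PD2 given as mean ± SE of ten curves; t test.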

Assay [2] is filed under the species Rattus norvegicus. Kind of assay: (§2) Potentiation of D(-)-norepinephrine-induced contraction in reserpine-treated Sprague-Dawley rat vas deferens assessed as contraction level at 1 x 10^-4 M relative to norepinephrine. Format: functional. In a few lines: (§3)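 Rats were reserpinized with 5 mg/kg ip 24 hr before the experiment. Vasa deferentia were then set up in Tyrode's solution at 37°, gassed with 95% O2/5% CO2. Cumulative NE curves over 3×10^-7 to 3×10^-5 M, with test agent present. Isotonic contractions recorded kymographically. Response as percent of NE cumulative maximum; mean ± SE; t test.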

The test system of assay [3] is Vas deferens. Kind of assay: Inhibition of D(-)-norepinephrine-induced contraction in Sprague-Dawley rat vas deferens assessed as contraction level at 1 x 10^-3 M relative to norepinephrine. The assay is classed as functional. On the set-up: scale not given: the % may be the effect or the level left. An outline of the steps:
as §1

The species named for assay [4] is Rattus norvegicus. Put plainly: (§4) Potentiation of D(-)-norepinephrine-induced contraction in reserpine-treated Sprague-Dawley rat vas deferens assessed as contraction level at 1 x 10^-3 M relative to norepinephrine. The assay is classed as functional. An outline of the steps:
as §3

The species named for assay [5] is Rattus norvegicus. Put plainly: Potentiation of D(-)-norepinephrine-induced contraction in reserpine-treated Sprague-Dawley rat vas deferens at 1 x 10^-2 M relative to control. The assay is classed as functional, tissue-based. An outline of the steps: as §3
The subject of assay [6] is Vas deferens. Kind of assay: Inhibition of norepinephrine uptake in Sprague-Dawley rat vas deferens at 1 x 10^-4 M after 60 mins by fluorometric analysis. Format: functional. An outline of the steps: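 Rat vas deferens pieces (50–60 mg, two per rat) incubated free-floating for 60 min at 37° in oxygenated Tyrode's with NE 1.5×10^-7 M, with or without test agent at 1×10^-4 M. Tissue then washed three times for 5 sec, and total catecholamines estimated fluorometrically by autoanalyzer. Mean ± SE of five experiments; t test vs control.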

Assay [7] can be described thus: Induction of norepinephrine release in Sprague-Dawley rat vas deferens at 1 x 10^-4 M after 30 mins by fluorometric analysis. Format: functional. An outline of the steps: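 Rat vas deferens pieces incubated 30 min in oxygenated Tyrode's with agent at 1×10^-4 M. Total catecholamines then measured fluorometrically by autoanalyzer. Mean ± SE of five experiments; t test vs control.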

In assay [8] the test system is Canis familiaris. Kind of assay: Reduction of blood pressure in mongrel dog at 1 to 2 mg/kg, iv by electrocardiograph analysis. The conditions noted are these: Canis lupus familiaris. Format: functional, organism-based. An outline of the steps: (§5)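 Dog blood pressure recorded after iv injection via a right femoral vein cannula (1–2 mg/kg), each dose washed in with 0.5 ml saline. Where stated, β blockade with propranolol 2 mg/kg, checked for adequacy with […].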

The species entered for assay [9] is Oryctolagus cuniculus. Kind of assay: Inhibition of spontaneous contractions in isolated rabbit atria at 1 x 10^-3 M. The conditions noted are these: Cardiac atrium. Format: functional.
The species entered for assay [10] is Oryctolagus cuniculus. Put plainly: Increase in spontaneous contractions in isolated rabbit atria at 1 x 10^-4 M. Format: functional. The conditions noted are these: Cardiac atrium.
The subject of assay [11] is Canis familiaris. Kind of assay: Induction of beta-adrenergic response in mongrel dog at 2 mg/kg, iv by electrocardiograph analysis. Format: functional, organism-based. On the set-up: dose 2 mg/kg. The conditions noted are these: Canis lupus familiaris.
Assay [12] deals with Canis familiaris. Put plainly: Increase in diastolic blood pressure in mongrel dog at 2 mg/kg, iv by electrocardiograph analysis. Format: functional, Canis lupus familiaris, Artery.
Assay [13] deals with Canis familiaris. Put plainly: Increase in systolic blood pressure in mongrel dog at 2 mg/kg, iv by electrocardiograph analysis. The assay is classed as functional, Canis lupus familiaris, Artery.
Assay [14] deals with Canis familiaris. Put plainly: Increase in pulse pressure in mongrel dog at 2 mg/kg, iv by electrocardiograph analysis. The assay is classed as functional, Canis lupus familiaris.
Assay [15] has as its system Canis familiaris. Kind of assay: Reduction of diastolic blood pressure in mongrel dog at 2 mg/kg, iv by electrocardiograph analysis in presence of alpha-blocker phenoxybenzamine. The assay is classed as functional, organism-based. On the set-up: dose 2 mg/kg. The conditions noted are these: Canis lupus familiaris, Artery.
In assay [16] the test system is Canis familiaris. Kind of assay: Reduction of systolic blood pressure in mongrel dog at 2 mg/kg, iv by electrocardiograph analysis in presence of alpha-blocker phenoxybenzamine. The conditions noted are these: Canis lupus familiaris, Artery. On the set-up: dose 2 mg/kg. Format: functional, organism-based.
The subject of assay [17] is Canis familiaris. Kind of assay: Reduction of pulse pressure in mongrel dog at 2 mg/kg, iv by electrocardiograph analysis in presence of alpha-blocker phenoxybenzamine. Format: functional, organism-based. On the set-up: dose 2 mg/kg. The conditions noted are these: Canis lupus familiaris.
Assay [18] concerns Canis familiaris. Kind of assay: Induction of beta-adrenergic response in mongrel dog at 2 mg/kg, iv by electrocardiograph analysis in presence of propranolol. The assay is classed as functional, organism-based. On the set-up: dose 2 mg/kg. The conditions noted are these: Canis lupus familiaris.
Assay [19] can be described thus: Potentiation of D(-)-norepinephrine-induced contraction in Sprague-Dawley rat vas deferens assessed as contraction level at 1 x 10^-2 M relative to norepinephrine. Format: functional.
Assay [20] has as its system Canis familiaris. Put plainly: Reduction of diastolic blood pressure in mongrel dog at 1 to 2 mg/kg, iv up to 30 seconds by electrocardiograph analysis in presence of alpha-blocker phenoxybenzamine. The conditions noted are these: dose mg/kg 1-2. Format: functional, Canis lupus familiaris, Artery. In a few lines:
(§6)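 Dogs pretreated with phenoxybenzamine 3 mg/kg as α-blocker, blockade checked with […]. Test agents given iv (1–2 mg/kg) via a femoral vein cannula, washed in with 0.5 ml saline; tracheotomized animals. Systolic, diastolic and pulse pressure followed over an initial 30-sec phase and a second phase of about 30 min.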

For assay [21], the system named is Canis familiaris. Put plainly: Reduction of systolic blood pressure in mongrel dog at 1 to 2 mg/kg, iv up to 30 seconds by electrocardiograph analysis in presence of alpha-blocker phenoxybenzamine. Format: functional, Canis lupus familiaris, Artery. The conditions noted are these: dose mg/kg 1-2. An outline of the steps: as §6
Assay [22] deals with Canis familiaris. Kind of assay: Reduction of pulse pressure in mongrel dog at 1 to 2 mg/kg, iv up to 30 seconds by electrocardiograph analysis in presence of alpha-blocker phenoxybenzamine. Format: functional, organism-based. Conditions: Canis lupus familiaris. In a few lines: as §6
For assay [23], the system named is Canis familiaris. Kind of assay: Reduction of diastolic blood pressure in mongrel dog at 1 to 2 mg/kg, iv up to 30 mins by electrocardiograph analysis in presence of alpha-blocker phenoxybenzamine. The assay is classed as functional, Canis lupus familiaris, Artery. The conditions noted are these: dose mg/kg 1-2. An outline of the steps:
as §6

The test system of assay [24] is Canis familiaris. Put plainly: Reduction of systolic blood pressure in mongrel dog at 1 to 2 mg/kg, iv up to 30 mins by electrocardiograph analysis in presence of alpha-blocker phenoxybenzamine. Format: functional, Canis lupus familiaris, Artery. The conditions noted are these: dose mg/kg 1-2. In a few lines: as §6
For assay [25], the system named is Canis familiaris. Kind of assay: Reduction of blood pressure in mongrel dog at 1 to 2 mg/kg, iv by electrocardiograph analysis in presence of propranolol. Conditions: Canis lupus familiaris. Format: functional, organism-based. An outline of the steps: as §5
Assay [26] relates to Canis familiaris. Put plainly: Reduction of pulse pressure in mongrel dog at 1 to 2 mg/kg, iv up to 30 mins by electrocardiograph analysis in presence of alpha-blocker phenoxybenzamine. Format: functional, Canis lupus familiaris. Conditions: dose mg/kg 1-2. In a few lines: as §6
The nature of assay [27]: as §2. Format: functional. In a few lines: as §3
Assay [28] can be described thus: as §4. The assay is classed as functional. An outline of the steps:
as §3

Assay [29] is filed under the species Oryctolagus cuniculus. Put plainly: Inhibition of spontaneous contractions in isolated rabbit atria at 1 x 10^-4 M. The assay is classed as functional. Conditions: Cardiac atrium.
Assay [30] has as its system Canis familiaris. Kind of assay: Reduction of blood pressure in iv dosed mongrel dog by electrocardiograph analysis in presence of hexamethonium and atropine. Format: functional, organism-based. The conditions noted are these: Canis lupus familiaris.

For `CC(C)N[C@@H]1C[C@@H]2CCCC[C@H]2C[C@@]1(O)c1ccccc1`, the Activity was determined as 94% in assay [1], 16% in assay [3], 9.5 µg/g in [6] and 8.1 µg/g in assay [7]. Further, the result in assay [2], in assay [4], in assay [5], in assay [8] and in [10] was Active. For the same compound, the inhibition result in assay [9] was “Active”.

With `CN[C@@H](C)[C@H](O)c1ccccc1` [EPHEDRINE], in assay [11], the outcome was Active. The Activity in assay [12], in assay [13] and in [14] was 40 mmHg each time. Also, the outcome in assay [15], in [16], in assay [17] and in [18] was inactive.

Turning to `CC(C)N[C@H](C)[C@H](O)c1ccccc1`, the Activity stood at 145% in [1], 70% in [19], 9.3 µg/g in [6] and 7.4 µg/g in [7]. In addition, the result in assay [2], in assay [4], in [5] and in assay [8] was Active. Further, the inhibition entry in assay [9] was “Active”.

Take `CC(C)N[C@H]1C[C@@H]2CCCC[C@H]2C[C@@]1(O)c1ccccc1`: the Activity is 96% in assay [1]; 10% in [3]; 9.6 µg/g in assay [6]; 7.8 µg/g in assay [7]; 50 mmHg in [20]; 50 mmHg in assay [21]. The Activity in assay [23] is listed as 30 mmHg; in assay [24] it was 15 mmHg; in assay [26], 15 mmHg. Besides, the result in [2], in assay [4], in assay [5], in assay [8], in assay [22] and in assay [25] was Active. Also, the outcome in assay [10] was Active. Also, in [9], the inhibition result is “Active”.

For `CC(C)N[C@H]1C[C@@H]2CCCC[C@H]2C[C@]1(O)c1ccccc1`, the Activity in assay [1] came to 132%; in assay [27], 130%; in assay [3], 88%; in assay [28] it was 84%; in [6], 9.1 µg/g; in [7], 7.9 µg/g. The result in assay [5], in assay [8] and in [10] was Active. The inhibition result in [9] is “Active”.

In the case of `CC(C)N[C@@H]1C[C@@H]2CCCC[C@H]2C[C@]1(O)c1ccccc1`, the Activity in assay [1] amounted to 128%; in [3] it was 85%; in assay [6], 9.3 µg/g; in assay [7] it was 7.7 µg/g. For the same compound, the result in assay [2], in assay [4], in [5] and in assay [8] was Active. Further, the inhibition result in assay [29] was “Active”.

Regarding `CC(C)N[C@@H](C)[C@H](O)c1ccccc1`, the Activity was determined as 158% in assay [1]; 90% in [19]; 9.2 µg/g in assay [6]; 7 µg/g in assay [7]; 50 mmHg in assay [20]; 50 mmHg in [21]. Further, the Activity turned out to be 30 mmHg in assay [23], 15 mmHg in assay [24] and 15 mmHg in assay [26]. The result in assay [2], in assay [4], in [5], in [8], in assay [22] and in assay [25] was Active. Also, the outcome in assay [30] was Active. For the same compound, in assay [29], the inhibition result is “Active”.
